Test results as given in ChEMBL document CHEMBL1125074, “Autoxidation of the serotonergic neurotoxin 5,7-dihydroxytryptamine” (J Med Chem, 1990).

Experiments:
[1] = Half-life was reported for slow rate of autooxidation reaction; assay type: ADME
[2] = Half-life was reported for stability at pH 8; assay type: physicochemical; conditions: buffer
[3] = Compound was autooxidized for 2 hour at 37 degree Celsius in pH 7.4 Pseudo-first-order rate constant; assay type: ADME; conditions: pH 7.4, 2 h
How it was run: (§1)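 5,7-DHT (0.5–1.0 mM) autoxidised at 37 °C in pH 7.4 phosphate buffer (μ = 0.2), with air vigorously bubbled through. Loss of 5,7-DHT was followed by HPLC peak area (reversed-phase RP-18; triethylamine/acetic acid mobile phase, pH 3.30; UV detection at 254 nm). The rate constant came from linear ln(peak area) vs time plots over the first 2 h.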

[4] = Compound was autooxidized for 2 hour at 37 degree Celsius in pH 7.4 phosphate buffer Pseudo-first-order rate constant; assay type: ADME; conditions: pH 7.4, 2 h; how it was run: as §1
[5] = Compound was autooxidized for 2 hour at 37 degree Celsius in pH 7.4 phosphate buffer pseudo-first-order rate constant 0.1 mM EDTA; assay type: ADME; conditions: pH 7.4, 2 h
[6] = Pseudo-first-order rate constant was determined in pH 7.4 phosphate buffer in presence 0.5 mM EDTA; assay type: ADME
[7] = Pseudo-first-order rate constant was determined in pH 7.4 phosphate buffer in presence 50 mM EDTA; assay type: ADME
[8] = Pseudo-first-order rate constant was determined in pH 7.4 phosphate buffer in presence 70 mM EDTA; assay type: ADME
[9] = Dissociation constant (pKa) was reported after potentiometric titration with 0.2 mM KOH; assay type: physicochemical
[10] = Dissociation constant (pKa) was determined by spectrophotometric method; assay type: physicochemical
How it was run: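 Compound (ca. 0.1 mM) first dissolved in phosphate buffer pH 2.2 (μ = 0.1); UV-visible spectrum recorded, then pH raised in ca. 0.5-unit steps to pH 10 with NaOH, spectrum taken at each step. pKa calculated from the pH-dependent shift in λmax of the two intense UV bands.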

Mus musculus = organism: Mus musculus; experiment: Compound was evaluated for lethal dose against mouse brain; assay type: toxicity, organism-based; conditions: in vivo

SMILES: CC1(C)CC=CN1[O]
- half-life [1]: 1 min
- half-life [2]: 35 min

SMILES: NCCc1c[nH]c2c(O)cc(O)cc12
- K [3]: 0.046 min⁻¹
- K [4]: 0.012 min⁻¹
- K [5]: 0.012 min⁻¹
- K [6]: 0.017 min⁻¹
- K [7]: 0.014 min⁻¹
- K [8]: 0.015 min⁻¹
- pKa [9]: 4.8

SMILES: NCCc1c[nH]c2c1C(=O)C(=O)C=C2O
- pKa [10]: 5.6
- LD50 (Mus musculus): 21 µg

SMILES: NCCc1c[nH]c2c1C(=O)C(O)=C(C1=C(O)c3[nH]cc(CCN)c3C(=O)C1=O)C2=O
- pKa [10]: 6.5
